The values that follow come from ChEMBL document CHEMBL1154958, “Novel molecular hybrids of cinnamic acids and guanylhydrazones as potential antitubercular agents” (Bioorg Med Chem Lett, 2010).

For data set [1], the system named is Mycobacterium tuberculosis. The experiment in a line: Antituberculosis activity against Mycobacterium tuberculosis H37Rv after 7 days by resazurin microtiter assay. Conditions: 168 h. Format: functional. In short, it runs like this:
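H37Rv suspension seeded at 10⁵ cells/well in Middlebrook 7H9 broth. Compounds were serially diluted on the plate, and controls got matching DMSO. Plates were incubated at 37 °C for 7 days, then fresh 0.02% resazurin was added and plates incubated a further 48 h. MIC was the lowest concentration giving complete inhibition, read visually by colour.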

Data set [2] can be described thus: Cytotoxicity against african green monkey Vero C1008 cells after 72 hrs by MTT assay. Format: cell-based. Conditions: chlorocebus sabaeus.
Data set [3] is described as follows: Cytotoxicity against african green monkey Vero C1008 cells assessed as cell viability at 125 ug/ml after 72 hrs by MTT assay. Format: cell-based. Particulars: chlorocebus sabaeus, read-out: Activity.
Data set [4] is described as follows: Cytotoxicity against african green monkey Vero C1008 cells assessed as cell viability at 62.5 ug/ml after 72 hrs by MTT assay. Conditions: chlorocebus sabaeus, read-out: Activity. Format: cell-based.
The nature of data set [5]: Cytotoxicity against african green monkey Vero C1008 cells assessed as cell viability at 31.25 ug/ml after 72 hrs by MTT assay. Conditions: chlorocebus sabaeus, read-out: Activity. Format: cell-based.
Data set [6] is described as follows: Cytotoxicity against african green monkey Vero C1008 cells assessed as cell viability at 2000 ug/ml after 72 hrs by MTT assay. Conditions: chlorocebus sabaeus, read-out: Activity. Format: cell-based.
Data set [7] in a line: Cytotoxicity against african green monkey Vero C1008 cells assessed as cell viability at 1000 ug/ml after 72 hrs by MTT assay. Format: cell-based. Conditions: chlorocebus sabaeus, read-out: Activity.

SMILES strings stand for the structures. Values after ≈ are worked out from the molar mass of the structure shown.

As for `NNC(=O)c1ccncc1` [ISONIAZID], the MIC in data set [1] came out at 1.8 µM (≈ 0.247 µg/mL). For the same compound, the CC50 at 72 h in data set [2] amounted to 5.83 mM. In addition, the viability at 72 h, 125 ug/ml in data set [3] was determined as 95.5%. For the same compound, the viability at 72 h, 62.5 ug/ml in data set [4] worked out at 98.5%. Further, the viability at 72 h, 31.25 ug/ml in data set [5] worked out at 99.3%. Further, in data set [6], the viability at 72 h, 2000 ug/ml came out at 23.1%. Besides, the viability at 72 h, 1000 ug/ml in data set [7] was 31.7%.

`N=C(N)N/N=C/c1ccc(O)cc1` returned an MIC in data set [1] of 1120 µM (≈ 200 µg/mL).

As for `O=C(O)/C=C/c1ccccc1` [CINNAMIC ACID], the MIC in data set [1] worked out at 675 µM (≈ 100 µg/mL).

In data set [1], `O=C(/C=C/c1ccccc1)Oc1ccccc1` [PHENYL CINNAMATE] came in with an MIC of 502 µM (≈ 113 µg/mL).
